# Bioassay records as filed in PubChem.
# The list is not random: actives were taken first. Their share in the collection is about 1.5%.
# S1P4 agonist: human S1P4 receptor agonism. S1P4-expressing cell line, agonist reporter assay. activation, % at 4.98 µM. 220,000 compounds, 0.35% hits. AID 1509; in the data active = activation above about 11%;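 also: 0% = DMSO vehicle and 100% = reference agonist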
# L929 necroptosis: blocks zVAD induced death of L929 cells; L929 zVAD necroptosis rescue, ATP luminescence, 24 h; with zVAD 60 µM; viability rescue, % at 10 µM; 220,000 compounds, 0.38% hits; AID 1377;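 active = activation, scaled between plate controls, above about 75%, limit read from the data; inactive = activation under that limit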;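 also: 0% = zVAD with DMSO and 100% = DMSO alone without zVAD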
# TNF death inh: blocks TNF-alpha induced death of Jurkat FADD-/- cells; 220,000 compounds, 0.068% hits; activation (protection from cell death), % at 10 µM; Jurkat FADD-/- TNF necroptosis rescue, ATP luminescence, 24 h; 0 = TNF only, 100 = no-TNF cells;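 active = activation, meaning protection from cell death, of at least 50% relative to plate controls; inactive = activation below 50%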;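 also: necroptosis triggered by 40 ng/mL TNF-alpha added together with compound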
# S1P4 antag: antagonists of human S1P4 receptor; O95977; S1P4-expressing cells, antagonist mode, reporter read-out; inhibition, % at 4.98 µM; 220,000 compounds, 0.26% hits; in the data active = inhibition above about 29%;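 also: 0% = wells stimulated with agonist and 100% = vehicle wells without agonist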
# Dynein transport: blocks dynein driven cargo transport along microtubules; 3617.4 mouse cells, GR-EGFP nuclear translocation imaging; test concentration mostly 20 µM; stimulated with dexamethasone, 1 µM; stronger effect = lower value; z-score, hits read low; 220,000 compounds, 0.47% hits; AID 1381;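 active = plate z-score of nuclear minus cytoplasmic receptor signal below a set negative limit, without overly bright fluorescence or cell loss, cut at about -3.5 in these data, passing the limit was not always enough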;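 also: z-score of nuclear minus cytoplasmic ring GR-EGFP intensity difference per well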
#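 Also added – dexamethasone, 1.0 µM final · Buffer or medium – tet-free, stripped-serum medium · Schedule – induction 48 h, compound 1 h, agonist 30 min · Detection – formaldehyde fixation, Hoechst nuclear stain, 10x automated fluorescence imaging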
# Tb hexokinase: blocks Trypanosoma brucei hexokinase 1 activity | inhibition, % at 10 µM | recombinant TbHK1, G6PDH-coupled NADH A340 | AID 1430 | 220,000 compounds, 0.11% hits;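 active = inhibition of 50% or more in the single-dose primary screen; inactive = inhibition below 50%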
# S1P4 ag conf: human S1P4 agonism, confirmation | shares compounds with S1P4 agonist | S1P4 agonist cell-based reporter assay | activation, % at 4.98 µM | 740 compounds, 7% hits; in the data active = activation above about 12%;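 also: 0% = vehicle and 100% = full reference agonist response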
# S1P1 ag: counter-screen for S1P4 agonists: agonists of human S1P1 | shares compounds with S1P4 agonist | S1P1 agonist cell-based assay, activation | activation, % at 4.98 µM | 740 compounds, 4% hits; in the data active = activation above about 21%;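 also: 0% = vehicle wells and 100% = reference agonist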
# Target sequence (P21453 whole entry, looked up): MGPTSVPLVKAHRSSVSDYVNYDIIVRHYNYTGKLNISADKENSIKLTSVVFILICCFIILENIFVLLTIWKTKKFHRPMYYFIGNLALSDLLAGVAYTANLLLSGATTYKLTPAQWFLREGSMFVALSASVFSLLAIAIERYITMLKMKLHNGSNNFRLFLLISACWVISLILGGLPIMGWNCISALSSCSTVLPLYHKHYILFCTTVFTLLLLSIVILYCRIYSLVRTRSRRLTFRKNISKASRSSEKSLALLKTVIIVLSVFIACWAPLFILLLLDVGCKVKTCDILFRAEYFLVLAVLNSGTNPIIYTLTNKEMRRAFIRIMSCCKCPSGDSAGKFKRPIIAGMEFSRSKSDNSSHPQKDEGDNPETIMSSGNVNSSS
# Numbers without * were called inactive; . = not tested or not shown.
SMILES,S1P4 agonist,L929 necroptosis,TNF death inh,S1P4 antag,Dynein transport,Tb hexokinase,S1P4 ag conf,S1P1 ag
CC1=Nc2ccccc2/C1=C/c1c(N)n2c(S(=O)(=O)CC(C)C)nsc2nc1=O,20*,-1,0,-4,0.99,5,-2,-2
CCOc1ccc(N2C(=O)C3C(c4ccccc4F)NN(C(=O)c4ccc(C)cc4)C3C2=O)cc1 (configuration not stated),1,5,1,-2,-1,-1,.,.
O=C(COc1ccc(Cl)cc1[N+](=O)[O-])N1CCCCCC1,2,0,1,-12,0.33,-6,.,.
Cc1ccc(CN2CCN(Cc3cn[nH]c3-c3cccc(F)c3)CC2CCO)o1 (configuration not stated),15*,0,1,-1,-1.4,-11,-1,-5
O=C(Nc1ccc(Cl)cc1)Nc1ccccc1Sc1ncc([N+](=O)[O-])s1,1,0,-20,13,-1.9,-1,.,.
COc1cc(C)nc(Nc2nc(C)c(C(C)=O)s2)n1,12*,7,-4,-16,-0.87,-35,-3,0
COc1ccc(C(=O)NCC(=O)OCC(=O)Nc2c(C)n(C)n(-c3ccccc3)c2=O)cc1,104*,0,1,-7,-0.23,6,-2,-7
COc1ccc(OCCOCCOc2ccc(C)cc2[N+](=O)[O-])cc1,30*,0,2,-19,-0.72,-5,0,-5
Cc1ccc(C(N)=S)c(C)c1,17*,0,-5,4,0.33,-2,-2,1
Cc1nn(C)cc1/C=N/NC(=S)Nc1ccc(Cl)cc1Cl,15*,.,0,-89,0.93,-9,0,5
COc1cc(C(=O)NCc2ccncc2)cc(OC)c1OC,14*,26,0,-11,-0.11,-8,-2,-2
O=C(COC(=O)c1ccccc1C(=O)c1ccc(Cl)c([N+](=O)[O-])c1)NC1CCCCCC1,-3,0,-19,20,-3.2,-2,.,.
NNC(=O)c1ccc(Cn2cccn2)o1,-1,0,-1,11,-0.39,5,.,.
COc1ccccc1C1CC(c2ccco2)=NN1S(C)(=O)=O (configuration not stated),30*,4,0,-13,-0.76,-2,-2,-6
O=C(O/N=C1\CCS(=O)(=O)c2sccc21)c1c(F)cccc1F,33*,2,0,-11,-0.5,1,-1,-4
COc1ccc(-n2c(SCc3ccccn3)nc3c(c2=O)SCC3)cc1OC,1,0,-1,-7,-0.23,-19,.,.
CC(C)(C)C(=O)Cn1c(=O)n(-c2ccc(F)cc2F)c(=O)c2sccc21,95*,2,2,0,-0.74,-3,-3,4
c1ccc(CSc2ccc(-c3cccnc3)nn2)nc1,2,2,2,-8,0.41,-1,.,.
COc1cc(C(=O)NNC(=S)NCc2ccco2)cc(OC)c1OC,1,17,1,-9,0.1,-2,.,.
CCOc1ccc(NC(=O)CCn2c(=O)[nH]c3ccsc3c2=O)cc1,24*,0,1,-3,-0.0023,-4,-1,-4
Cc1cc(C(=O)NCc2cccnc2)no1,11*,1,3,-9,-1.3,2,-1,-6
COc1ccc(CC/C(C)=N\NC(N)=O)cc1,1,2,3,-8,-0.44,5,.,.
O=C(NCCCNc1ccc([N+](=O)[O-])cc1)C(F)(F)F,-1,1,1,-6,-0.76,-5,.,.
O=C1c2cccc3cc([N+](=O)[O-])cc(c23)C(=O)N1CCN1CCCC1,24*,20,-28,-64,-1.3,-36,23*,92*
CC(=O)Nc1ccccc1C(=O)C(=O)O,13*,0,-3,0,0.054,-2,-2,0
C=CCN1C(=O)/C(=C\c2ccc(Oc3nc(N4CCOCC4)nc(N4CCOCC4)n3)c(OC)c2)SC1=S,0,2,8,-11,1.6,-7,.,.
